This is an account of results in ChEMBL document CHEMBL3813679, “DARC: Mapping Surface Topography by Ray-Casting for Effective Virtual Screening at Protein Interaction Sites” (J Med Chem, 2016).

The source made the active and inactive calls. The rule behind the calls is not given here.

The target of experiment [1] is T1, Induced myeloid leukemia cell differentiation protein Mcl-1 (Homo sapiens, UniProt Q07820). Nature of the experiment: biochemical.
Experiment [2] deals with T1, Induced myeloid leukemia cell differentiation protein Mcl-1. The experiment is described as follows: Reversible binding affinity to PEST and transmembrane regions lacking N-terminal His6/MBP-tagged human MCl1 (172 to 327 residues) expressed in Escherichia coli Rosetta2(2DE3) pLysS cells at 50 uM measured for 300 secs by bio-layer interferometry. In general terms: Biolayer interferometry detects binding as a change in optical thickness at a sensor tip.

Experiment [3] shares this target. Nature of the experiment: Binding affinity to PEST and transmembrane regions lacking N-terminal His6/MBP-tagged human MCl1 (172 to 327 residues) expressed in Escherichia coli Rosetta2(2DE3) pLysS cells assesed as inhibition of protein interaction with carboxyfluorescein-labeled 26-mer Noxa peptide at 15 nM to 250 uM by fluorescence polarization assay in presence of CHAPS. The procedure, abridged:
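Competition fluorescence polarization assay measuring displacement of a […] cognate (Noxa) peptide from Mcl-1. Polarization was read across a dose series of test compound. Buffer contained 0.1% CHAPS to rule out compound aggregation. Ki values were derived from the competition data.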
A general note: In fluorescence polarisation assays a small probe gives low polarisation when free and higher when bound to something large.

T1 sequence (Q07820 whole entry, the tested form may be a part): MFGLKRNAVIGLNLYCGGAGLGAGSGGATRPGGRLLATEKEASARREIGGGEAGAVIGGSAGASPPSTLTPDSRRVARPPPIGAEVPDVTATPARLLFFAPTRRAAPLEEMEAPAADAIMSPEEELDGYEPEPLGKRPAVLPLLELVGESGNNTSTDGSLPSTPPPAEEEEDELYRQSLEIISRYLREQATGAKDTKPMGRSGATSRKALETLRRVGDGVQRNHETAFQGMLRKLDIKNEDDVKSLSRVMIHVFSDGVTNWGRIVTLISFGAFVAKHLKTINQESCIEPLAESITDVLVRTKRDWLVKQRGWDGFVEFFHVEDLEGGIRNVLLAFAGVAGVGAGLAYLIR

`COc1cc2oc(-c3ccccc3[N+](=O)[O-])cc(=O)c2c(OC)c1OC` returned a Ki in experiment [1] greater than 50 µM.

For `C[C@@]12CC[C@@H]3[C@H](CCC4=CC(=O)CC[C@H]43)[C@H]1CC[C@H]2OC1(O)C(=O)c2ccccc2C1=O`, the result in experiment [2] was Active. Also, in experiment [3], the inhibition entry was “Active”. Also, the affinity in experiment [1], expressed as Ki, was 12 µM.

With `COc1cc(O)c(C(=O)/C=C/c2ccc(C(F)(F)F)cc2)c(OC)c1OC`, the inhibition constant Ki in experiment [1] is greater than 50 µM.

The compound `COc1ccc(C(=O)/C=C/c2cccc(F)c2O)cc1` had a Ki in experiment [1] of 20 µM.

In experiment [1], `COc1cc(O)c(C(=O)/C=C/c2ccccc2[N+](=O)[O-])c(OC)c1OC` showed an inhibition constant (Ki) greater than 50 µM.

For `COc1ccc(/C=C/C(=O)c2cc(OC)c(OC)c(OC)c2O)cc1`, the inhibition constant (Ki) in experiment [1] was greater than 50 µM.

Regarding `COc1cc(C(=O)/C=C/c2ccc(O)cc2)c(O)c(OC)c1OC`, in experiment [1], the inhibition constant Ki stood at 40 µM.

`COc1cc(C(=O)/C=C/c2ccc(C(F)(F)F)cc2)c(O)c(OC)c1OC` showed a Ki in experiment [1] greater than 50 µM.

`COc1cc(C(=O)/C=C/c2ccc3c(c2)OCO3)c(O)c(OC)c1OC` returned a Ki in experiment [1] greater than 50 µM.

For `COc1cc(C(=O)/C=C/c2ccc([N+](=O)[O-])cc2)c(O)c(OC)c1OC`, in experiment [1], the inhibition constant (Ki) is greater than 50 µM.

As for `O=C(/C=C/c1ccncc1)c1ccc(O)cc1`, the inhibition constant Ki in experiment [1] was greater than 50 µM.

In experiment [1], `COc1ccc(C(=O)/C=C/c2cc(F)c(O)c(Cl)c2)cc1` registered a Ki of 7 µM.

For the compound `COc1cc(O)c(C(=O)/C=C/c2ccc(O)c(OC)c2)c(OC)c1`, the result in experiment [2] was Active. Further, in experiment [3], the “inhibition of Noxa peptide binding (active/inactive call)” value (“inhibition … (active/inactive call)” below) is “Active”. Also, in experiment [1], the inhibition constant Ki was 21 µM.

Regarding `O=C(/C=C/c1cc(F)c(O)c(F)c1)c1ccc2c(c1)CCO2`, the inhibition constant Ki in experiment [1] was greater than 50 µM.

In experiment [1], `COc1cc2oc(-c3ccccc3N)cc(=O)c2c(OC)c1OC` had a Ki greater than 50 µM.

As to `COc1cc(O)c(C(=O)/C=C/c2ccc([N+](=O)[O-])cc2)c(OC)c1OC`, the Ki in experiment [1] was greater than 50 µM.

`O=C(/C=C/c1ccc(O)cc1)c1ccc2c(c1)CCO2` showed a Ki in experiment [1] greater than 50 µM.

With `Cc1c(/C=N/N2C=Nc3c([nH]c4ccccc34)C2)c(=O)oc2c3c4c(cc12)CCCN4CCC3`, the result in experiment [2] was Active. In addition, in experiment [3], the “inhibition … (active/inactive call)” value is “Active”.

`COc1ccc(C(=O)/C=C/c2cc(F)c(O)c(Cl)c2)c(OC)c1OC` gave an inhibition constant (Ki) in experiment [1] of 3 µM.

Turning to `c1cc2c(cc1[C@H]1OC[C@H]3[C@H]1CO[C@H]3c1ccc3c(c1)OCO3)OCO2`, the outcome in experiment [2] was Active. Besides, in experiment [3], the “inhibition … (active/inactive call)” value was “Active”. Besides, the affinity in experiment [1] corresponds to a Ki of 7 µM.

With `COc1ccc(C(=O)/C=C/c2ccncc2)c(O)c1`, the inhibition constant (Ki) in experiment [1] was greater than 50 µM.

In experiment [1], `COc1ccc(C(=O)/C=C/c2ccc(O)c(F)c2)c(OC)c1OC` showed a Ki of 28 µM.

Compound `COc1cc(/C=C/C(=O)c2ccc(OC)c(OC)c2OC)cc(Cl)c1O` had a Ki in experiment [1] of 2 µM.

The compound `COc1ccc(/C=C/C(=O)c2ccc(O)cc2)c(O)c1` registered a Ki in experiment [1] greater than 50 µM.

Compound `O=C(/C=C/c1cc(F)c(O)c(Cl)c1)c1ccncc1` yielded an inhibition constant (Ki) in experiment [1] greater than 50 µM.

In experiment [1], `COc1cc2oc(-c3ccc(C(F)(F)F)cc3)cc(=O)c2c(OC)c1OC` registered a Ki greater than 50 µM.

In the case of `COc1ccc(C(=O)/C=C/c2cc(Cl)c(O)c(OC)c2)cc1`, the affinity in experiment [1], expressed as Ki, was 10 µM.

Regarding `COc1ccc(C(=O)/C=C/c2ccc(O)cc2)cc1`, the Ki in experiment [1] is greater than 50 µM.

In experiment [1], `O=C(/C=C/c1ccc(O)c(F)c1)c1ccc2c(c1)CCO2` returned a Ki greater than 50 µM.

On to `COc1cc2oc(-c3ccc(N)cc3)cc(=O)c2c(OC)c1OC`, for which the Ki in experiment [1] is greater than 50 µM.

For the compound `COc1ccc(/C=C/C(=O)c2ccc(O)cc2)cc1`, in experiment [1], the inhibition constant (Ki) is greater than 50 µM.

A word on the Ki: it is the dissociation constant of the complex between target and ligand, obtained from inhibition or displacement. Lower therefore signals tighter binding.
